According to publication PMC6743453 (Molecular Biology of the Cell, 2019):
Entries after “also recorded” stand apart in the source; their conditions may differ.

How the values were obtained:
[1] = system: human OCRL ASHRhoGAP domain; test: Peptide array overlay with GST-hOCRL-ASHRhoGAP; assay type: binding; settings: summary statement, test not specified at the place
[2] = system: endogenous OCRL (mouse brain extracts); test: GST-F&H peptide pull down of endogenous OCRL from mouse brain extracts; assay type: binding; settings: GST fusions of 13 amino acid F&H motif peptides, Ses2 and APPL1 as positive controls
[3] = system: F&H surface of Dd5P4 (GFP-Dd5P4 WT vs W620A); test: GFP immunoprecipitation and mass spectrometry of GFP-Dd5P4 interactors; assay type: binding, Dictyostelium discoideum; settings: triplicate GFP immunoprecipitates; Dd5P4- cells expressing GFP-Dd5P4 WT vs W620A; label-free quantitation
Summary of the method: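 Cells were grown to 80% confluency in HL5 (glucose, vitamins, trace elements), with fusion strains under 5 µg/ml G418. Lysis buffer: 20 mM Tris pH 8, 10% glycerol, 100 mM NaCl, 1 mM EDTA, 1 mM DTT. Untransfected WT cells served as negative control. Beads were digested overnight with trypsin at 37°C, then StageTip-desalted. C18 nanoLC used a 95-min 5–30% acetonitrile gradient into a Q Exactive, with data-dependent top-10 MS/MS.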

[4] = system: endogenous OCRL (Cos7 cells); test: Frabin-GFP anti-GFP co-immunoprecipitation with endogenous OCRL in Cos7 cells; assay type: binding; settings: full length Frabin-GFP, GFP-trap beads, Western blot
Summary of the method: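 Frabin-GFP expressed in Cos7 cells by nucleofection, then pulled down on GFP-trap beads and washed extensively. Western blot detected Frabin-GFP with anti-GFP antibody and endogenous OCRL with mouse anti-human OCRL antibody.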

Molecule | enrichment in GFP-Dd5P4 immunoprecipitates [3] | also measured
AFHQRHETFRNAI* [Frabin] | – | strength of Frabin F&H peptide interaction with OCRL [1]: strong; enrichment of endogenous OCRL by GST-F&H peptide [2]: specifically enriched endogenous OCRL
DDB_G0284853: mycBP2/Highwire-like protein of D. discoideum | specifically enriched in precipitates from GFP-Dd5P4-expressing cells versus negative control precipitates, but not in precipitates from GFP-Dd5P4^W620A-expressing cells | –
DDB_G0275301: OCRL-Interacting Bar domain Protein of D. discoideum (protein) MFKKGLDVLSKTKNAAVSSMTELETESDEVQNAKVALKNMKWSIKLLIQLAKNYFATSDKQVQQGTAFSVILQRFSEKISHTNYIINQTLPLSDSLREVGEGIKNSSTYFQQYTQIFCDKFATNIEALYVGHVKKVATLEKQQEESRIKYNNALNYLKSTQKSGHTGTKLAEKTTEYENAKAYYEQISLNLISATNDMVNYVQREVAVQMKQFVAEQQLMVQECIKMWVIAENKLFNSQSPVNTTSTTSPNTYGDYNNNANTVNLSKLSLDKEEQPPQPYQPPQQHSPPQQTFHQSPPTDFSSQHQQYSFDQSSPQETYQPPQQQQPEGQKSPNPFDDKNPFDN | specifically enriched in precipitates from GFP-Dd5P4-expressing cells versus negative control precipitates, but not in precipitates from GFP-Dd5P4^W620A-expressing cells | –
GxcU: putative Rho-GEF of D. discoideum (protein) MDTKNKEILGSTIKAWIGRKRYKTMMVNKTNRDKVAKEILDTEQIYVRNLETIVQFYLKPLRNINPPLLSPKSIQIIFGHIEDLLSLNTELLTSIQDRMTTWYQDKRLGDIFTKMAPYLKVYTEYCGNYDKAVARLKQKSDESRDLQMFLKRVTSENSFGLDLNSLLVTPIQRIPRYKLLLQSLIQLTPVEFSDYPTLAKALENVALVADHINESIREKQNSEKILTIQKRFTGQCPPLLAPLRTFIREGSLTKVCRKDHKKRWFILFSDALVYGNRIDTAVGNPIYKFHRLLPLSNTKIANLDDTKHKNSFQLIHPIKSFTLIADTEQEKSSWMNSFSDAQNFLLRNEGSVARMNKQYRSINILKPKEEETVSTAPVWIPDSEAIQCMECTIKFTTIRRRHHCRRCGNVVCGKCSEQKWTLDQYKKDARVCKTCYNYLSISSSRSNENNVSSSNNLSTPTSTFTATTATATAPFGTLTDGASLADVSSDSEGEDNSSSINDSNPDMPIINGLSSIQIDNTPVILNTVNPSPPLLSQPQPQQPQQPQLQPLQQPLQQPPQPPQPPQTNHKSFIATHTAYNKENSLKSTSPSSSFIETSTSTSASTSTSTSTSTSTSTSTSTSTSTSTSNSTSNSTLTPGPPMLSKSNAGNSSLLDFCKSYIQNSPNVSPAKVEKHKHSSSSSSASNSPMQSRTNLDIPSTTTTSTSKGSISPTQSSESIVLPELKPITHDPLVTSNNSSSTLKVNQPIQHTNSSSKLNVIVSTPQTTQTTENNVNNTNTNTTTTNNNNNNNNNNNNNNNNNNNNNNNNNNNNSDVSSPKPTTKSLPPTPPTKKLPPTPPPKPLPPQPTLPQQPTLPPQPNLPPQPNLPPQPNLPPQPNLPPQPNLPQQPDLSQPPPQQQQQPTLDQAPPRPPKPNQDSRSQSFLCISSTVNSTPPTPPPKRIISTHPANTSFIYQPQQYVSSPNINNVPPPLPPPRIKSQAPIQRD | specifically enriched in precipitates from GFP-Dd5P4-expressing cells versus negative control precipitates, but not in precipitates from GFP-Dd5P4^W620A-expressing cells | –
Frabin-GFP: full length Frabin-GFP expressed in Cos7 cells (protein, left off: GFP, end not stated, kept) MEEIKPASASCVSKEKPSKVSDLISRFEGGSSLSNYSDLKKESAVNLNAPRTPGRHGLTTTPQQKLLSQHLPQRQGNDTDKTQGAQTCVANGVMAAQNQMECEEEKAATLSSDTSIQASEPLLDTHIVNGERDETATAPASPTTDSCDGNASDSSYRTPGIGPVLPLEERGAETETKVQERENGESPLELEQLDQHHEMKETNEQKLHKIANELLLTERAYVNRLDLLDQVFYCKLLEEANRGSFPAEMVNKIFSNISSINAFHSKFLLPELEKRMQEWETTPRIGDILQKLAPFLKMYGEYVKGFDNAMELVKNMTERIPQFKSVVEEIQKQKICGSLTLQHHMLEPVQRIPRYEMLLKDYLRKLPPDSLDWNDAKKSLEIISTAASHSNSAIRKMENLKKLLEIYEMLGEEEDIVNPSNELIKEGQILKLAARNTSAQERYLFLFNNMLLYCVPKFSLVGSKFTVRTRVGIDGMKIVETQNEEYPHTFQVSGKERTLELQASSAQDKEEWIKALQETIDAFHQRHETFRNAIAKDNDIHSEVSTAELGKRAPRWIRDNEVTMCMKCKEPFNALTRRRHHCRACGYVVCWKCSDYKAQLEYDGGKLSKVCKDCYQIISGFTDSEEKKRKGILEIESAEVSGNSVVCSFLQYMEKSKPWQKAWCVIPKQDPLVLYMYGAPQDVRAQATIPLLGYVVDEMPRSADLPHSFKLTQSKSVHSFAADSEELKQKWLKVILLAVTGETPGGPNEHPATLDDHPEPKKKSEC | – | coprecipitation of endogenous OCRL with Frabin-GFP [4]: weak but specific interaction with endogenous OCRL; also recorded: weak, albeit specific, coprecipitation with OCRL
DDB_G0280015: PH domain Interacting with OCRL, 741 amino acid protein of D. discoideum (protein) MESSSMTTNNNNNNSTISPSSSTTSISTSKNNDFLTLHKAYIDEWLMVSFLPILKTTYDGENNFYDISNLNIKNVNQRNIPFSEQLFALDRQFQNLINQWEKLSRSDQQRAAKIESYQQSFYTFIDRIKSTLEKTMVELGGSLEDSNFLAAAISLKEKQSKNKRLTIMARSRISPGGTSSTQYQHQMHLTGPISIVWNEILIIITRKVNEEVVRLQTENINNNIKNINNSEFNITNDIYQFNNNNLTQANKLEINNQRQKLYQQALSNIVPMLFEWRIMMANAQKVISEEKRFKVNPFIPTTVYDHNSSSFISAPILISTTNKTATTLLNNLNNNNIINNNNNNNNNNNNNNNNNNNNNNNNNSSSNSNNNNNSPISNSPSSSSPSPSSPTLTNRPSFINYDNQNNENNINNNNNNENNIGNNNINNNNSNENSDNKFSEEINISSSPPGTSGMTNSTSNLPTIASPTSWTKAVKRPAMSSSGGNIPILNNLGTSLNNNNNNKQIQDNNNNNLNTINANSNGNNNNSSNNVNSENNNIPTGGIIKQGWMKKRGTKNKSWKKRYFILDMKKTLRYYKDNSKIPHGNNSNNSGGGSSSNNNNCNSGNNNNGLNGGSGKGDQVNGNNISLPIGNNPHFHSSSGSGIPTTSPSMSSSSTSLENNDILSSFDHLKYKGSIDLYTSLVVAIKPSTFNVNINNSGSFKEDNNSYFGMDIITPSRTWNFCCESSKSMEDWLIVLKSANK | specifically enriched in precipitates from GFP-Dd5P4-expressing cells versus negative control precipitates, but not in precipitates from GFP-Dd5P4^W620A-expressing cells | –
